Measured values taken from ChEMBL document CHEMBL1140307, “Design and synthesis of alpha-aryloxyphenylacetic acid derivatives: a novel class of PPARalpha/gamma dual agonists with potent antihyperglycemic and lipid modulating activity” (J Med Chem, 2005).

Columns and labels:
[1] = biological target: T1, Peroxisome proliferator-activated receptor alpha (Homo sapiens, UniProt Q07869); assay: In vitro binding affinity for human PPAR alpha
T1 sequence (Q07869 whole entry): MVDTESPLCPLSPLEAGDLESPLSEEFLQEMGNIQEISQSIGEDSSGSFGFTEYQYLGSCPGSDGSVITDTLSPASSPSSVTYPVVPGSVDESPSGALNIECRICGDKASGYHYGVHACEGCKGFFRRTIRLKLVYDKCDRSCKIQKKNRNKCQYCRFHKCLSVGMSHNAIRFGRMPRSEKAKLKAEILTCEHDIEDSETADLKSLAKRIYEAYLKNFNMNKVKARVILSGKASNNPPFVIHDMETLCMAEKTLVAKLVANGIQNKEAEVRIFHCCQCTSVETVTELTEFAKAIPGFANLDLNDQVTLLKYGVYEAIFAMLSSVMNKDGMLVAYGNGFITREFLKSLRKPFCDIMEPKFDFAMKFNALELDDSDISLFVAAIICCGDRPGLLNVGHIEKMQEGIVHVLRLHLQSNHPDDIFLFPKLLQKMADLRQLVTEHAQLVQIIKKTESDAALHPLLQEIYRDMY

[2] = biological target: T2, Peroxisome proliferator-activated receptor gamma (Homo sapiens, UniProt P37231); assay: In vitro binding affinity for human PPAR gamma
T2 sequence (P37231 whole entry): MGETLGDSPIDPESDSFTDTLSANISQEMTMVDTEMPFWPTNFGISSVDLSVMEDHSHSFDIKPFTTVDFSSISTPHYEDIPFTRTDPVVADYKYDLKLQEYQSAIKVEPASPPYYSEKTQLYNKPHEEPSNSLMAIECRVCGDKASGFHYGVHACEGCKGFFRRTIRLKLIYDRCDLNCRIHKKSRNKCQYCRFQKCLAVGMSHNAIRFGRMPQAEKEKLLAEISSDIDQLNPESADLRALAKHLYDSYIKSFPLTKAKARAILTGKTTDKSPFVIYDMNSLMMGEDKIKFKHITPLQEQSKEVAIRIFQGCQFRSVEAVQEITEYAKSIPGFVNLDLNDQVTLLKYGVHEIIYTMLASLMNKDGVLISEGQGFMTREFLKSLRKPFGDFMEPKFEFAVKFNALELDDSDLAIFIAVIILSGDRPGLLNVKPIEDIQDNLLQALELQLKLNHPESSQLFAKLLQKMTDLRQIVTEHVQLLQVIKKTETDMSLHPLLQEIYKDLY

[3] = biological target: T1, Peroxisome proliferator-activated receptor alpha; assay: Agonist response against human PPAR alpha in transactivation assay
[4] = biological target: T2, Peroxisome proliferator-activated receptor gamma; assay: Agonist response against human PPAR gamma in transactivation assay; assay type: functional
Canis familiaris [5] = assay: Percentage change in the serum cholesterol upon administration of compound (20 mpk) in dogs; assay type: functional, Canis lupus familiaris
Summary of the method: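 Male Beagle dogs were housed individually on a cholesterol-free chow diet, five per group. Baseline serum cholesterol was taken from weekly jugular bleeds before the study. Compound suspended in 0.5% methylcellulose was gavaged daily for 2 weeks. Serum cholesterol was measured during and after dosing and reported as mean percent change (n = 5).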

Cricetinae gen. sp. [6] = assay: Percentage change in the serum cholesterol upon administration of compound (100 mpk) in hamster; assay type: functional
Summary of the method: (§1)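 Male Golden Syrian hamsters were fed normal rodent chow and dosed orally once daily with compound. Serum total cholesterol and triglyceride were measured and expressed as percent change versus vehicle controls.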

Cricetinae gen. sp. [7] = assay: Percentage change in the serum triglyceride upon administration of compound (100 mpk) in hamster; assay type: functional; summary of the method: as §1
Cricetinae gen. sp. [8] = assay: Effect (100 mpk) on serum cholesterol in hamster; assay type: functional
Summary of the method: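 Male Golden Syrian hamsters on normal rodent chow, dosed orally with test compound (9 days per table legend). Serum total cholesterol and triglyceride were measured in mg/dL. Values are group means, expressed as % change versus the vehicle-treated control group.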

Mesocricetus auratus = organism: Mesocricetus auratus; assay: Effect (100 mpk) on serum triglyceride in Golden Syrian hamster
Canis familiaris [9] = assay: Percentage change in the serum cholesterol upon administration of compound (100 mpk) in dogs

SMILES | IC50 [1] [nM] | IC50 [2] [nM] | EC50 [3] [nM] | EC50 [4] [nM] | other results
CCCc1cc(C(=O)CC)cc(Cl)c1O[C@H](C(=O)O)c1ccc(C(C)C)cc1 | 260 | 220 | 260 | 360 | –
CCCc1cc2c(oc(=O)n2CC)c(CCC)c1O[C@H](C(=O)O)c1ccc(Cl)cc1 | 260 | 220 | – | – | –
CCC(=O)c1ccc(OC(C(=O)O)c2ccccc2)cc1 (stereo not given) | > 50000 | > 50000 | – | – | –
CCC(=O)c1cc(Cl)c(OC(C(=O)O)c2ccccc2)c(Cl)c1 (stereo not given) | 1600 | > 50000 | – | – | –
CCCc1cc(C(=O)CC)cc(CCC)c1NC(C(=O)O)c1ccc(C(C)C)cc1 (stereo not given) | > 50000 | > 50000 | – | – | –
CCCc1cc2c(oc(=O)n2CC2CC2)c(CCC)c1O[C@H](C(=O)O)c1ccc(C(C)C)cc1 | 130 | 120 | – | 330 | –
CCCc1cc2c(oc(=O)n2C(C)C)c(CCC)c1O[C@H](C(=O)O)c1ccccc1 | 550 | 1790 | – | – | –
CCCc1cc2c(=O)n(C)oc2c(CCC)c1O[C@H](C(=O)O)c1ccccc1 | 850 | 3800 | 670 | 390 | –
CC(C)OC(=O)C(C)(C)Oc1ccc(C(=O)c2ccc(Cl)cc2)cc1 [FENOFIBRATE] | – | – | – | – | Change (Canis familiaris [5]): -4.7%; Change (Cricetinae gen. sp. [6]): -29%; Change (Cricetinae gen. sp. [7]): -26%; Cholesterol level (Cricetinae gen. sp. [8]): 91 mg/dL; Triglyceride level (Mesocricetus auratus): 244 mg/dL; Change (Canis familiaris [9]): -23.5%
CCCc1cc(C(=O)C(C)C)cc(CCC)c1OC(C(=O)O)c1ccccc1 (stereo not given) | 160 | 3160 | 250 | – | –

More lines, main results first:

IC50 [1] [nM] | IC50 [2] [nM] | EC50 [3] [nM] | EC50 [4] [nM] | SMILES | other results
130 | 2700 | 160 | – | CCCc1cc(C(=O)C(C)(C)C)cc(CCC)c1OC(C(=O)O)c1ccccc1 (stereo not given) | –
43 | 200 | 110 | – | CCCc1cc(C(=O)CC)cc(CCC)c1O[C@H](C(=O)O)c1ccc(OC(C)C)cc1 | –
100 | 110 | 310 | 140 | CCCc1cc2c(oc(=O)n2CC(F)(F)F)c(CCC)c1O[C@H](C(=O)O)c1ccc(C(C)C)cc1 | –
89 | 210 | 250 | – | CCCc1cc(C(=O)CC)cc(CCC)c1O[C@H](C(=O)O)c1ccc(C(F)(F)F)cc1 | –
150 | 87 | – | 120 | CCCc1cc2c(oc(=O)n2CCC)c(CCC)c1O[C@H](C(=O)O)c1ccc(C(C)C)cc1 | –
160 | 260 | 160 | 197 | CCCc1cc(C(=O)CC)cc(C)c1OC(C(=O)O)c1ccc(C(C)C)cc1 (stereo not given) | –
